Assay results published in PubChem BioAssay.
Records with an inconclusive call do not appear. Active and inactive are the calls of the source.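 Rule for the calls, unless noted: active = inhibition over a set limit, the all-compound mean plus 3 SD, in both replicate runs; inconclusive = over that limit in just one replicate run; inactive = at or under that limit in both runs.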

Assays:
[1] = S. cerevisiae growth inhibition in permissive medium (OD615), pilot counter-assay for S. cerevisiae lifespan shortening project, permissive growth control (AID 705;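 active = growth inhibition above 25% in both replicates, a cutoff set 3 SD above the mean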); conditions: OD615, 24 h, at 10 µM, active compounds read high
Outline: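 System – S. cerevisiae with engineered DeaD lifespan system · Buffer or medium – SC raffinose/galactose permissive medium · Schedule – cells pre-grown 4 h, then 24 h compound exposure, 30 °C humidified · Technique – culture turbidity as optical density at 615 nm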

[2] = S. cerevisiae growth inhibition in restrictive medium, OD615, pilot screen, restrictive growth control, yeast lifespan reduction project (AID 706;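 active = growth inhibition above a set limit, 3 SD over mean compound inhibition, in both replicates, cut at about 43% in these data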;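 note: modified DeaD lifespan yeast strain shifted to restrictive glucose medium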); conditions: OD615, 48 h, at 10 µM, active compounds read high
Outline: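 Material: engineered S. cerevisiae DeaD strain / Medium: glucose-based CSMM-D restrictive medium / Compound: single dose of 10 µM compound final, 0.25% DMSO / Timing: 4 h pre-incubation, 48 h exposure at 30 °C / Technique: OD615 absorbance reading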

[3] = doxorubicin toxicity protection in MRP-1 cells – H69AR cells, CellTiter-Glo, duplicate, MRP-1 activator project, pilot screen (AID 807;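 active = viability increase at or above a cutoff of the median across tested compounds plus 3 SD, cut at about 8.5% in these data, passing the limit was not always enough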;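 note: compound pretreatment 18-22 h then 72 h combined with doxorubicin; 0% = doxorubicin alone and 100% = vehicle without doxorubicin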); conditions: H69AR viability with doxorubicin, CellTiter-Glo luminescence; at 10 µM; active compounds read high
[4] = viability of HCT116 without oncogenic beta-catenin – human colon tumor cells, pilot screen (AID 823;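 active = cell viability at or below a set limit in both duplicate runs, the limit being the all-compound median minus 4 SD, cut at about 23% in these data, passing the limit was not always enough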;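 note: 0% = wells killed by 20 µM Hyamine and 100% = untreated DMSO cell wells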); conditions: HCT116 beta-catenin knockout viability, CellTiter-Glo, 60 h; at 10 µM; active compounds read low
[5] = viability of PTEN-null HCT116 cells – cell-based, HCT116 clonal line, CellTiter-Glo, pilot screen (AID 824;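 active = viability at or below 27.92% in each of two runs, the all-compound median minus 4 SD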;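 note: 0% = 20 µM Hyamine control and 100% = vehicle cell control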); conditions: HCT116 PTEN-deleted viability, 60 h, at 10 µM, active compounds read low
[6] = RAM pathway blockade in budding yeast – dse1pr::URA3 reporter, 5-FOA selection, pilot screen (AID 869);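 note: 0% = DMSO wells with no growth and 100% = 10 µM 1-NA-PP1 with full growth; RAM network block rescues cells from 5-FOA so hits raise OD615 growth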; conditions: S. cerevisiae dse1pr::URA3 5-FOA growth, OD615, 2 d, at 10 µM, active compounds read high
[7] = RAM signaling pathway blockade in yeast – S. cerevisiae, Pdr1DBD-CYC8 efflux-inhibited sensitized strain, primary screen (AID 1298;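 active = RAM network inhibition above 8.4% in each of two replicates, 3 SD over the compound average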;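 note: 0% = DMSO untreated cells without growth and 100% = 10 µM 1-NA-PP1 full growth; higher means more yeast growth rescued from 5-FOA killing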); conditions: S. cerevisiae cbk1-as DSE1-URA3 strain, 5-FOA growth OD615, 2 d; at 50 µM; active compounds read high

O=C(CN1CC(c2ccccc2)CC1=O)Nc1ccccc1 (centres undefined)
inactive: growth inhibition [1] -20.4% | growth inhibition [2] -12.7% | viability increase [3] -1.8% | viability [4] 106% | viability [5] 95.4% | inhibition [6] 1.06% | RAM network inhibition [7] 4.01%

C=Cn1ccnc1P(=S)(c1cc(N(CC)CC)ns1)c1nccn1C=C
inactive: growth inhibition [1] -0.585% | growth inhibition [2] 21.8% | viability increase [3] -0.61% | viability [4] 92.1% | viability [5] 90.5% | inhibition [6] 1.49% | RAM network inhibition [7] 2.27%

CCCCCP(=O)(O)c1ccccc1
inactive: growth inhibition [1] -5.12% | growth inhibition [2] -13.1% | viability increase [3] -1.16% | viability [4] 95.2% | viability [5] 103% | inhibition [6] 0.735% | RAM network inhibition [7] 2.16%

CN1CC=C(c2c[nH]c3ccccc23)CC1
inactive: growth inhibition [1] 0.43% | growth inhibition [2] 10.4% | viability increase [3] -3.51% | viability [4] 92% | viability [5] 92.5% | inhibition [6] -0.185% | RAM network inhibition [7] -1.66%

CN1C(=O)C(Cc2cccs2)C(=O)N(C)C1=O
inactive: growth inhibition [1] -5.75% | growth inhibition [2] -4.64% | viability increase [3] 0% | viability [4] 100% | viability [5] 98.9% | inhibition [6] 0.795% | RAM network inhibition [7] 4.94%

C[C@H]1CCC[C@@H](O)CCC/C=C/c2cc(O)cc(O)c2C(=O)O1
inactive: growth inhibition [1] -5.6% | growth inhibition [2] -3.65% | viability increase [3] -7.59% | viability [4] 46.9% | viability [5] 44.9% | inhibition [6] 0.64% | RAM network inhibition [7] 1.97%

CN(C)C1(c2nnnn2-c2ccc(Cl)cc2)CCCCC1
inactive: growth inhibition [1] -14.4% | growth inhibition [2] -18.1% | viability increase [3] 0.76% | viability [4] 86.2% | viability [5] 76.3% | inhibition [6] 2.52% | RAM network inhibition [7] 3.64%
